Laboratory results from ChEMBL document CHEMBL5329156, “Discovery and development of novel substituted monohydrazides as potent antifungal agents” (RSC Med Chem, 2023).
In brackets after ≈: the same amount, converted by molar mass.

Experiments:
Nakaseomyces glabratus [1] = assay: Antifungal activity against Candida glabrata ATCC 2001 assessed as fungal growth inhibition by double dilution method; format: functional
In short: (§1)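 Broth microdilution after CLSI M27-A3/M38-A2 with minor changes. Single colony grown overnight in YPD at 35 °C, 200 rpm. Compound final range 0.06-31.3 µg/mL; incubated 48 h at 35 °C.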

Candida albicans [2] = assay: Antifungal activity against itraconazole/fluconazole resistant Candida albicans ATCC MYA-1003 assessed as fungal growth inhibition by double dilution method; format: functional
In short: (§2)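 Broth microdilution after CLSI M27-A3/M38-A2 with minor modifications. A single colony was grown overnight in YPD at 35 °C with shaking at 200 rpm. Cells were mixed 1:1 with compound (final 0.06-31.3 µg/mL, from DMSO stocks) and incubated 48 h at 35 °C.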

Candida albicans [3] = assay: Antifungal activity against itraconazole/fluconazole susceptible Candida albicans ATCC MYA-2310 assessed as fungal growth inhibition by double dilution method; format: functional; in short: as §2
Aspergillus nidulans = assay: Antifungal activity against Aspergillus nidulans ATCC 38163 assessed as fungal growth inhibition by double dilution method; format: functional
Nakaseomyces glabratus [4] = assay: Antifungal activity against Candida glabrata ATCC 22019 assessed as fungal growth inhibition by double dilution method; format: functional; in short: as §1
[5] = Cytotoxicity against human HepG2 cells assessed as cell survival at 31.3 microg/ml relative to control; format: toxicity, cell-based; details: at 31.3 µg/mL, read-out: Activity
In short: (§3)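 Cells in DMEM with 10% FBS and 1% Pen/Strep, seeded at 10,000 cells/well and held overnight at 37 °C, 5% CO2. Compounds added at final 31.3-0.12 µg/mL (0.05% DMSO vehicle) for 24 h. Resazurin then added for 6 h; fluorescence read at ex 560/em 590. Triton X-100 1% as positive control; values normalized to vehicle. Run in quadruplicate.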

Aspergillus fumigatus [6] = assay: Antifungal activity against Aspergillus fumigatus NRRL 163 assessed as fungal growth inhibition by double dilution method; format: functional
Candida albicans [7] = assay: Antifungal activity against itraconazole/fluconazole susceptible Candida albicans ATCC MYA-2876 assessed as fungal growth inhibition by double dilution method; format: functional; in short: as §2
Candida albicans [8] = assay: Antifungal activity against itraconazole/fluconazole resistant Candida albicans ATCC 90819 assessed as fungal growth inhibition by double dilution method; format: functional; in short: as §2
Candida albicans [9] = assay: Antifungal activity against Candida albicans ATCC 64124 assessed as fungal growth inhibition by double dilution method; format: functional; in short: as §2
Candida albicans [10] = assay: Antifungal activity against itraconazole/fluconazole resistant Candida albicans ATCC MYA-1237 assessed as fungal growth inhibition by double dilution method; format: functional; in short: as §2
Candida albicans [11] = assay: Antifungal activity against Candida albicans ATCC 10231 assessed as fungal growth inhibition by double dilution method; format: functional; in short: as §1
[Candida] auris [12] = Antifungal activity against Candida auris AR Bank # 0390 assessed as fungal growth inhibition by double dilution method; format: functional; details: Candidozyma auris; in short: as §1
[Candida] auris [13] = Antifungal activity against Candida auris AR Bank # 0384 assessed as fungal growth inhibition by double dilution method; format: functional; details: Candidozyma auris; in short: as §1
HEK293 = assay: Cytotoxicity against human HEK-293 cells assessed as reduction in cell viability at 31.3 microg/ml; format: toxicity, cell-based; details: dose 31.3 µg/ml; in short: as §3
Cryptococcus neoformans = assay: Antifungal activity against Cryptococcus neoformans ATCC MYA-895 assessed as fungal growth inhibition by double dilution method; format: functional; in short: as §1
Aspergillus fumigatus [14] = assay: Antifungal activity against Aspergillus fumigatus NRRL 5109 assessed as fungal growth inhibition by double dilution method; format: functional
Pichia kudriavzevii [15] = assay: Antifungal activity against Pichia kudriavzevii ATCC 6258 assessed as fungal growth inhibition by double dilution method; format: functional; in short: as §1
J774.A1 = assay: Cytotoxicity against J774A.1 cells assessed as reduction in cell viability at 31.3 microg/ml; format: toxicity, cell-based; details: mouse, dose 31.3 µg/ml; in short: as §3
Aspergillus flavus = assay: Antifungal activity against Aspergillus flavus ATCC MYA-3631 assessed as fungal growth inhibition by double dilution method; format: functional
Aspergillus terreus = assay: Antifungal activity against Aspergillus terreus ATCC MYA-3633 assessed as fungal growth inhibition by double dilution method; format: functional
Aspergillus fumigatus [16] = assay: Antifungal activity against Aspergillus fumigatus NRRL 6113 assessed as fungal growth inhibition by double dilution method; format: functional
[Candida] haemuloni [17] = Antifungal activity against Candida haemulonii AR Bank # 395 assessed as fungal growth inhibition by double dilution method; format: functional; details: Candidozyma haemuli; in short: as §1
[Candida] auris [18] = Antifungal activity against Candida auris AR Bank # 387 assessed as fungal growth inhibition by double dilution method; format: functional; details: Candidozyma auris; in short: as §1
[Candida] auris [19] = Antifungal activity against Candida auris AR Bank # 385 assessed as fungal growth inhibition by double dilution method; format: functional; details: Candidozyma auris; in short: as §1
[Candida] auris [20] = Antifungal activity against Candida auris AR Bank # 381 assessed as fungal growth inhibition by double dilution method; format: functional; details: Candidozyma auris; in short: as §1
Candida duobushaemulonii [21] = assay: Antifungal activity against Candida duobushaemulonii AR Bank # 394 assessed as fungal growth inhibition by double dilution method; format: functional; details: Candidozyma duobushaemuli; in short: as §1
Saccharomyces cerevisiae [22] = assay: Antifungal activity against Saccharomyces cerevisiae AR Bank # 400 assessed as fungal growth inhibition by double dilution method; format: functional; in short: as §1
[Candida] auris [23] = Antifungal activity against Candida auris AR Bank # 384 assessed as fungal growth inhibition by double dilution method; format: functional; details: Candidozyma auris; in short: as §1
Clavispora lusitaniae = assay: Antifungal activity against Clavispora lusitaniae AR Bank # 398 assessed as fungal growth inhibition by double dilution method; format: functional; in short: as §1
[Candida] auris [24] = Antifungal activity against Candida auris AR Bank # 388 assessed as fungal growth inhibition by double dilution method; format: functional; details: Candidozyma auris; in short: as §1
HepG2 = assay: Cytotoxicity against human HepG2 cells assessed as reduction in cell viability upto 31.3 microg/ml; format: toxicity, cell-based; details: dose < 31.3 µg/ml; in short: as §3
[Candida] haemuloni [25] = Antifungal activity against Candida haemulonii AR Bank # 393 assessed as fungal growth inhibition by double dilution method; format: functional; details: Candidozyma haemuli; in short: as §1
Candida duobushaemulonii [26] = assay: Antifungal activity against Candida duobushaemulonii AR Bank # 392 assessed as fungal growth inhibition by double dilution method; format: functional; details: Candidozyma duobushaemuli; in short: as §1
[Candida] auris [27] = Antifungal activity against Candida auris AR Bank # 389 assessed as fungal growth inhibition by double dilution method; format: functional; details: Candidozyma auris; in short: as §1
Pichia kudriavzevii [28] = assay: Antifungal activity against Pichia kudriavzevii AR Bank # 397 assessed as fungal growth inhibition by double dilution method; format: functional; in short: as §1
[Candida] auris [29] = Antifungal activity against Candida auris AR Bank # 386 assessed as fungal growth inhibition by double dilution method; format: functional; details: Candidozyma auris; in short: as §1
Candida duobushaemulonii [30] = assay: Antifungal activity against Candida duobushaemulonii AR Bank # 391 assessed as fungal growth inhibition by double dilution method; format: functional; details: Candidozyma duobushaemuli; in short: as §1
[Candida] auris [31] = Antifungal activity against Candida auris AR Bank # 383 assessed as fungal growth inhibition by double dilution method; format: functional; details: Candidozyma auris; in short: as §1
[Candida] auris [32] = Antifungal activity against Candida auris AR Bank # 390 assessed as fungal growth inhibition by double dilution method; format: functional; details: Candidozyma auris; in short: as §1
Kodamaea ohmeri = assay: Antifungal activity against Kodamaea ohmeri AR Bank # 396 assessed as fungal growth inhibition by double dilution method; format: functional; in short: as §1
Saccharomyces cerevisiae [33] = assay: Antifungal activity against Saccharomyces cerevisiae AR Bank # 399 assessed as fungal growth inhibition by double dilution method; format: functional; in short: as §1
[Candida] auris [34] = Antifungal activity against Candida auris AR Bank # 382 assessed as fungal growth inhibition by double dilution method; format: functional; details: Candidozyma auris; in short: as §1

O=C(NNc1cccc(F)c1)c1cnccn1
MIC (Nakaseomyces glabratus [1]): 7.8 µg/mL (≈ 33.6 µM) | MIC (Candida albicans [2]): 0.98 µg/mL (≈ 4.22 µM) | MIC (Candida albicans [3]): 7.8 µg/mL (≈ 33.6 µM) | MIC (Aspergillus nidulans): 0.98 µg/mL (≈ 4.22 µM) | MIC (Nakaseomyces glabratus [4]): 3.9 µg/mL (≈ 16.8 µM) | viability at 31.3 microg/ml [5]: 94% | MIC (Aspergillus fumigatus [6]): > 31.3 µg/mL | MIC (Candida albicans [7]): 3.9 µg/mL (≈ 16.8 µM) | MIC (Candida albicans [8]): 0.98 µg/mL (≈ 4.22 µM) | MIC (Candida albicans [9]): 1.95 µg/mL (≈ 8.4 µM) | MIC (Candida albicans [10]): 0.98 µg/mL (≈ 4.22 µM) | MIC (Candida albicans [11]): 0.24 µg/mL (≈ 1.03 µM) | MIC ([Candida] auris [12]): 0.98 µg/mL (≈ 4.22 µM) | MIC ([Candida] auris [13]): 0.98 µg/mL (≈ 4.22 µM) | Activity (HEK293): Non-Toxic | MIC (Cryptococcus neoformans): 0.12 µg/mL (≈ 0.517 µM) | MIC (Aspergillus fumigatus [14]): > 31.3 µg/mL | MIC (Pichia kudriavzevii [15]): 0.49 µg/mL (≈ 2.11 µM) | Activity (J774.A1): Non-Toxic | MIC (Aspergillus flavus): 15.6 µg/mL (≈ 67.2 µM) | MIC (Aspergillus terreus): 0.98 µg/mL (≈ 4.22 µM) | MIC (Aspergillus fumigatus [16]): > 31.3 µg/mL

O=C(NNc1ccc(F)cc1F)c1cnccn1
MIC (Nakaseomyces glabratus [1]): 0.98 µg/mL (≈ 3.92 µM) | MIC (Candida albicans [2]): 0.49 µg/mL (≈ 1.96 µM) | MIC ([Candida] haemuloni [17]): 1.95 µg/mL (≈ 7.79 µM) | MIC (Candida albicans [3]): 3.9 µg/mL (≈ 15.6 µM) | MIC (Aspergillus nidulans): 0.49 µg/mL (≈ 1.96 µM) | MIC (Nakaseomyces glabratus [4]): 3.9 µg/mL (≈ 15.6 µM) | MIC ([Candida] auris [18]): 0.49 µg/mL (≈ 1.96 µM) | MIC ([Candida] auris [19]): 0.98 µg/mL (≈ 3.92 µM) | MIC ([Candida] auris [20]): 3.9 µg/mL (≈ 15.6 µM) | MIC (Candida duobushaemulonii [21]): 7.8 µg/mL (≈ 31.2 µM) | MIC (Saccharomyces cerevisiae [22]): 1.95 µg/mL (≈ 7.79 µM) | MIC ([Candida] auris [23]): 3.9 µg/mL (≈ 15.6 µM) | MIC (Clavispora lusitaniae): 3.9 µg/mL (≈ 15.6 µM) | MIC ([Candida] auris [24]): 0.49 µg/mL (≈ 1.96 µM) | MIC (Aspergillus fumigatus [6]): > 31.3 µg/mL | MIC (Candida albicans [7]): 0.98 µg/mL (≈ 3.92 µM) | Activity (HepG2): Non-Toxic | MIC ([Candida] haemuloni [25]): 0.24 µg/mL (≈ 0.959 µM) | MIC (Candida duobushaemulonii [26]): 0.24 µg/mL (≈ 0.959 µM) | MIC (Candida albicans [8]): 0.98 µg/mL (≈ 3.92 µM) | MIC ([Candida] auris [27]): 0.49 µg/mL (≈ 1.96 µM) | MIC (Pichia kudriavzevii [28]): 1.95 µg/mL (≈ 7.79 µM) | MIC ([Candida] auris [29]): 0.49 µg/mL (≈ 1.96 µM) | MIC (Candida albicans [9]): 0.98 µg/mL (≈ 3.92 µM) | MIC (Candida albicans [10]): 0.49 µg/mL (≈ 1.96 µM) | MIC (Candida albicans [11]): 0.24 µg/mL (≈ 0.959 µM) | MIC ([Candida] auris [12]): 0.98 µg/mL (≈ 3.92 µM) | MIC ([Candida] auris [13]): 3.9 µg/mL (≈ 15.6 µM) | Activity (HEK293): Non-Toxic | MIC (Cryptococcus neoformans): 0.24 µg/mL (≈ 0.959 µM) | MIC (Candida duobushaemulonii [30]): 0.49 µg/mL (≈ 1.96 µM) | MIC (Aspergillus fumigatus [14]): > 31.3 µg/mL | MIC (Pichia kudriavzevii [15]): 0.24 µg/mL (≈ 0.959 µM) | Activity (J774.A1): Non-Toxic | MIC (Aspergillus flavus): 7.8 µg/mL (≈ 31.2 µM) | MIC (Aspergillus terreus): 0.98 µg/mL (≈ 3.92 µM) | MIC ([Candida] auris [31]): 0.98 µg/mL (≈ 3.92 µM) | MIC ([Candida] auris [32]): 0.98 µg/mL (≈ 3.92 µM) | MIC (Aspergillus fumigatus [16]): > 31.3 µg/mL | MIC (Kodamaea ohmeri): 0.98 µg/mL (≈ 3.92 µM) | MIC (Saccharomyces cerevisiae [33]): 7.8 µg/mL (≈ 31.2 µM) | MIC ([Candida] auris [34]): 1.95 µg/mL (≈ 7.79 µM)
